{"data": "Assay results gathered from unrelated publications", "target": "Homeodomain-interacting protein kinase 4 (HIPK4, Homo sapiens, UniProt Q8NE63)", "Residues used in one study (Q8NE63 1-616)": "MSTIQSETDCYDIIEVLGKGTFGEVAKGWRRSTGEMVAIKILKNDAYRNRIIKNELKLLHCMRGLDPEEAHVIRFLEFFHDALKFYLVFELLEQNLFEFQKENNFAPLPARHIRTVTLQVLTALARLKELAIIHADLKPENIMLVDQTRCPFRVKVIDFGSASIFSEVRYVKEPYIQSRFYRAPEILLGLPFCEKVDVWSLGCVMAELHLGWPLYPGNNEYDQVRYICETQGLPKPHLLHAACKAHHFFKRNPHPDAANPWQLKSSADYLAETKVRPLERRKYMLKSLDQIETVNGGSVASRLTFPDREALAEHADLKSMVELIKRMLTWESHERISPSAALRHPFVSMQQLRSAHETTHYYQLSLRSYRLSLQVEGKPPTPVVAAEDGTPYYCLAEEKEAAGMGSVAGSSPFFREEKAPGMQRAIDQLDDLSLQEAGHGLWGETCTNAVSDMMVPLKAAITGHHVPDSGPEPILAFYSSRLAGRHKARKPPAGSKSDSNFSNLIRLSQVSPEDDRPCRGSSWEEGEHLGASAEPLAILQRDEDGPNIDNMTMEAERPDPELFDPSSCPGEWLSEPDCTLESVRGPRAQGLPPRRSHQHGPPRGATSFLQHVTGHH", "note": "Compare with care: the assays were run in different laboratories."}
{"SMILES": "O=C1NC(=O)c2cc(Nc3ccc(F)cc3)c(Nc3ccc(F)cc3)cc21", "assay": "cell-free assay", "setting": "0.5 µM", "quantity": "remaining signal", "result": "82.5%"}
{"SMILES": "COc1cccc(CCNc2nc3cc(C(=O)O)ccc3c3cnccc23)c1", "assay": "enzyme activity, inhibitor, radiometric", "setting": "1 µM", "quantity": "remaining activity", "result": "-8%"}
{"SMILES": "Nc1ncnc2occ(-c3ccc(NC(=O)Nc4cc(C(F)(F)F)ccc4F)cc3)c12", "assay": "cell-free assay, inhibitor", "setting": "20 µM", "quantity": "remaining signal", "result": "0.95%"}
{"SMILES": "O=C(O)c1ccc2c(c1)nc(NCCc1cccc(F)c1)c1ncncc12", "assay": "enzyme activity, inhibitor, radiometric", "setting": "1 µM", "quantity": "remaining activity", "result": "10%"}
{"SMILES": "CNC(=O)c1cc2c(Oc3ccc(NC(=O)C4(C(=O)Nc5ccc(F)cc5)CC4)cc3)ccnc2cc1OC", "assay": "enzyme activity, inhibitor, radiometric", "setting": "1 µM", "quantity": "inhibition", "result": "102%"}
{"SMILES": "CN1CC(Oc2cnc(C#N)cc2-c2ccn3nc(NC(=O)C4CC4)cc3c2)C1", "assay": "enzyme activity, inhibitor", "setting": "1 µM", "quantity": "inhibition", "result": "2%"}
{"SMILES": "O=C(Nc1cnc(Oc2ccc(F)cc2)nc1)N1CCc2ncccc2[C@@H]1c1ccc(F)cc1", "assay": "cell-free assay, competition with immobilised ligand", "setting": "1 µM", "quantity": "remaining binding", "result": "100%"}
{"SMILES": "O=C(O)c1ccc2c(c1)nc(Nc1ccccc1Cl)c1ncncc12", "assay": "enzyme activity, inhibitor, radiometric", "setting": "1 µM", "quantity": "remaining activity", "result": "-3%"}
{"SMILES": "CC(C)CC(=O)N1CCc2nc(-c3ccc(Br)cc3)nc(N(C)Cc3ccccc3)c2C1", "assay": "cell-free assay, competition with immobilised ligand", "setting": "0.1 µM", "quantity": "remaining binding", "result": "61%"}
{"SMILES": "CC/C(=N\\NC(=O)NCc1cccc(O)c1)c1ccc(O)c(C)c1O", "assay": "enzyme activity, inhibitor", "setting": "0.1 µM", "quantity": "inhibition", "result": "1.5%"}
{"SMILES": "CNC(=O)c1cc(Oc2ccc(NC(=O)Nc3ccc(Cl)c(C(F)(F)F)c3)cc2)ccn1", "assay": "cell-free assay", "setting": "0.5 µM", "quantity": "remaining signal", "result": "4.85%"}
{"SMILES": "O=C(O)c1ccc2c(c1)nc(Nc1ccc(F)c(Cl)c1)c1ccncc12", "assay": "enzyme activity, inhibitor, radiometric", "setting": "1 µM", "quantity": "remaining activity", "result": "75%"}
{"SMILES": "C[C@@H](c1cccc(C#N)c1)n1cc(Cl)cc(C(N)=O)c1=N", "assay": "cell-free assay, competition with immobilised ligand", "setting": "1 µM", "quantity": "remaining binding", "result": "100%"}
{"SMILES": "N#Cc1cccc(Nc2nc3cc(C(=O)O)ccc3c3cnccc23)c1", "assay": "enzyme activity, inhibitor, radiometric", "setting": "1 µM", "quantity": "remaining activity", "result": "29%"}
{"SMILES": "N#CC1(c2ccccn2)CCN(Cc2cc(C(=O)N3CCCC3)c(=O)n3ccccc23)CC1", "assay": "cell-free assay, competition with immobilised ligand", "setting": "1 µM", "quantity": "remaining binding", "result": "67%"}
{"SMILES": "COc1cc2ncnc(Nc3ccc(Oc4ccccc4)c(C)c3C)c2cc1OC", "assay": "enzyme activity, inhibitor", "setting": "1 µM", "quantity": "inhibition", "result": "-2%"}
{"SMILES": "CCCOc1ccc([C@H]2[C@H](C(=O)O)[C@@H](c3ccc4c(c3)OCO4)CN2CC(=O)Nc2c(CC)cccc2CC)cc1", "assay": "cell-free assay, competition with immobilised ligand", "setting": "1 µM", "quantity": "remaining binding", "result": "70%"}
{"SMILES": "COc1ccc(COc2ccc(Cc3cnc(N)nc3N)cc2OC)cc1", "assay": "cell-free assay", "setting": "0.5 µM", "quantity": "remaining signal", "result": "97.7%"}
{"SMILES": "COc1cccc(Nc2nc3cc(C(=O)O)ccc3c3cnccc23)c1", "assay": "enzyme activity, inhibitor, radiometric", "setting": "1 µM", "quantity": "remaining activity", "result": "-14%"}
{"SMILES": "CO[C@@H](C)c1c(Nc2ccc([C@@H](N(C)C(=O)C3CCS(=O)(=O)CC3)C(F)(F)F)cc2)cnc2cc(Cl)nn12", "assay": "cell-free assay, competition with immobilised ligand", "setting": "1 µM", "quantity": "remaining binding", "result": "100%"}
